mHtt clearance: clearance of mutant huntingtin inclusions, primary screen, imaging, HeLa Exon1htt(103Q)mCFP, confocal imaging | aggregate imaging; zero = plate's median compound well | hit rate 0.42% among 47,000 | inhibition, % at 1.5 µM;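 active = inhibition of aggregate fluorescence above about 70%, also judged a hit by eye on the cell image, limit read from the data, passing the limit was not always enough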;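 note: cells exposed to compound for three days before fixation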
M1 antagonist: antagonists of rat M1 muscarinic receptor; hit rate 3.4% among 64,000; Muscarinic acetylcholine receptor M1 (Rattus norvegicus), P08482; AID 628, 2007; CHO-M1 cells, Fluo-4 calcium, ACh EC80 antagonist mode; hits give low values; B-score at 10 µM;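 active = calcium fluorescence response, raw or row-and-column corrected B-score, differing from the plate sample mean either way at a set confidence level, mostly lower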
Target sequence (P08482 whole entry, looked up): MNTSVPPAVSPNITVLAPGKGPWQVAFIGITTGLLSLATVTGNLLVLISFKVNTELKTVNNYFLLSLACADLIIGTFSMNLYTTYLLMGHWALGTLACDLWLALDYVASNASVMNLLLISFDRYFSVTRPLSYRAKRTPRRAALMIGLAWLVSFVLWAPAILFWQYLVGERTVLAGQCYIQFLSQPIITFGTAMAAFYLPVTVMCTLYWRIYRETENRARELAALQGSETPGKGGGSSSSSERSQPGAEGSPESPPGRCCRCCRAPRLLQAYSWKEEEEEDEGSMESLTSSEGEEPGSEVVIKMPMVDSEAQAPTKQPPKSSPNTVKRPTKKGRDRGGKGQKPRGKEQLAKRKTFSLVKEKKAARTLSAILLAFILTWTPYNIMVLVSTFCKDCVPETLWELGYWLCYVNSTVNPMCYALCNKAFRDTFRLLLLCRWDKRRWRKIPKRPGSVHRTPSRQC
D1 allo mod: D1 CRE-luciferase signal change, two-sided – cell-based, HEK293 D1, dopamine EC30, D1 allosteric modulator project, primary screen; dopamine EC30 potentiation; actives deviate in either direction; hit rate 5.9% among 58,000; B-score at 10 µM;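 active = luminescence count or its row- and column-corrected plate score outside the 99.7% band of the plate's sample wells, on either side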
AP ELISA ortho: alternative complement pathway inhibitors, primary screen, biochemical, ELISA, human serum, orthogonally pooled compounds; inhibition, % at 5 µM; hit rate 0.08% among 62,000; LPS-coated ELISA, C3 deposition; tested in compound mixtures;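 active = inhibition above 30% in each of the two pooled mixtures holding the compound, so the lower value exceeds 30%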;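 note: 0% = serum in Mg-EGTA without compound and 100% = EDTA serum blank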
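Test system: human serum alternative complement pathway, C3 deposition on LPS-coated wells; also added: Plate-bound LPS; doses: 5 µM per compound in ten-compound mixtures; schedule: 1 h at 37 °C; detection: Anti-C3 ELISA, OD 450 nm; evaluation: percent inhibition of C3 deposition onto LPS; repeats: two pool placements per compound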
M1 ag: M1 muscarinic receptor agonists, primary screen, CHO-M1 cells, Fluo-4 calcium, agonist mode; Muscarinic acetylcholine receptor M1; Fluo-4 calcium fluorescence; hits give high values; B-score at 10 µM; hit rate 3% among 64,000; AID 626, 2007;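 active = fluorescence rise, raw or as B-score row- and column-corrected plate score, outside the 99.7% band of its plate's samples, either direction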
D1 mod confirm: D1 receptor positive allosteric modulators, retest, confirmation, cell-based, HEK293 D1, CRE-luciferase, duplicate. shares compounds with D1 allo mod. dopamine EC30 potentiation; hits give high values. luminescence at 10 µM. hit rate 88% among 2,200;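 active = luminescence in either of two replicates above the same-plate mean plus 3 SD of the low-dose dopamine control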
D1 no dopamine: D1 receptor agonism without dopamine, confirmation, mechanism study for D1 allosteric modulator project, cell-based, HEK293 D1, CRE-luciferase, secondary assay 1; shares compounds with D1 allo mod; luminescence, no dopamine; hits give high values; luminescence at 10 µM; hit rate 0.8% among 1,900; in the data active = luminescence above about 3900
Isoprot counter: alters isoproterenol CRE-luciferase response in HEK293 cells; calls only at 10 µM; HEK293 D1 CRE-luciferase, isoproterenol EC30 counter-screen; shares compounds with D1 allo mod; hit rate 63% among 2,200;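 active = luminescence in either replicate above plate mean of wells with a partly effective reference agonist dose plus 3 SD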;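 note: isoproterenol raises cAMP through native beta-adrenoceptor Gs so signal bypasses D1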
Numbers without * were called inactive; i = inactive; nt = not tested or not shown; + = active, no number. Only some compounds are listed: those with a hit (about 9% of all), similar ones and a draw of the others.

SMILES	mHtt clearance	M1 antagonist	D1 allo mod	AP ELISA ortho	M1 ag	D1 mod confirm	D1 no dopamine	Isoprot counter
COc1ccc(-c2cc3nc(C)cc(C)n3n2)c(OC)c1	nt	0.972	0.351	-0.6	0.364	nt	nt	nt
CCOC(=O)c1c(NC(=O)CC)sc(C(C)=O)c1C	nt	-0.0495	16*	nt	-0.225	12336*	1496	+
c1coc(-c2nn3c(-c4ccco4)nnc3s2)c1	nt	1.4	2.82*	-7.3	1.6	12468*	1852	+
COc1cc(OC)cc(C(C)=O)c1	-73.5	-0.0552	8.46*	7.2	0.627	24876*	1768	+
CCCCCNc1nc2ccccc2nc1NS(=O)(=O)c1cccs1	23.5	nt	nt	nt	nt	nt	nt	nt
Cc1cc(C(=O)N2CCN(c3ncccn3)CC2)c2cc(F)ccc2n1	59.9	-0.0886	nt	-4.3	-0.835	nt	nt	nt
COc1cc(OC)c(-c2nn3c(C4CCCCC4)nnc3s2)cc1OC	22.8	-0.377	5.17*	1.3	0.0409	10724*	1788	+
c1ccc(-c2nc3ccccc3c3nncn23)cc1	22.1	0.706	7.16*	7.0	-0.222	7952*	1508	i
CCc1ccc(OCC(=O)Nc2ncc3c(n2)CC(C)(C)CC3=O)cc1	20.4	-0.908	-0.531	8.1	-0.301	nt	nt	nt
COc1ccc(-c2noc(-c3ccco3)n2)cc1OC	-61.6	-0.0318	5.22*	-1.8	0.726	18728*	1452	i
COc1ccc(C2=Nn3c(nnc3-c3ccc(OC)cc3)SC2)cc1	nt	1.19	8.12*	-3.9	0.00989	16788*	2416	+
CCCCn1c(SCc2ccc(Cl)cc2)nc2c1c(=O)[nH]c(=O)n2C	nt	0.309	7.4*	13.7	0.346	25640*	1752	+
CCOC(=O)c1sc(NC(=O)c2c(C)noc2C)c(C(=O)OCC)c1C	-2.0	0.531	0.119	-2.6	0.423	nt	nt	nt
CCn1nnc(-c2ccccc2NC(=O)c2cc(OC)c(OC)c(OC)c2)n1	nt	-0.0264	5.48*	9.6	0.0143	16052*	1640	+
O=C1OCc2cc(NC(=O)C3COc4ccccc4O3)ccc21 (centres undefined)	nt	-0.244	-0.00176	6.7	-0.432	nt	nt	nt
O=c1cc(O)nc(SCc2ccccc2)[nH]1	-9.0	0.176	0.347	6.6	-0.842	nt	nt	nt
CC(C)(C)Sc1nc(O)cc(=O)[nH]1	nt	-0.226	2.1*	34.0*	-0.466	5460	1436	i
Cc1ccc(-c2nnc3n2N=C(c2ccccc2)CS3)cc1	nt	0.406	8.3*	14.8	0.396	21908*	1732	+
CC(=O)c1cccc(S(=O)(=O)NCC(c2ccco2)N2CCCCC2)c1 (centres undefined)	11.2	-0.00481	-0.479	6.1	0.17	nt	nt	nt
O=C(O)c1ccc2c(c1)OCCO2	-9.8	nt	nt	nt	nt	nt	nt	nt
c1ccc(C2CC(c3ccccc3)n3ncnc3N2)cc1 (centres undefined)	nt	0.127	4.38*	4.1	-0.363	6308*	1700	i
COC(=O)c1c(NC(=O)Cc2cccs2)sc2c1CCC(C)C2 (centres undefined)	nt	-0.00581	4.86*	19.3	-1.49	8816*	1552	i
COc1ccc(C(=O)NCc2cn3c(C)csc3n2)cc1OC	nt	-0.166	8.31*	nt	0.349	15440*	1644	+
CCSc1nc2c(c(=O)[nH]c(=O)n2C)n1Cc1ccc(Cl)cc1	nt	1.18	5.47*	14.4	-0.0778	15452*	1584	+
O=C(CN1C(=O)NC2(CCc3ccccc32)C1=O)Nc1cc(C(F)(F)F)ccc1N1CCOCC1 (centres undefined)	nt	0.0581	nt	4.8	-0.0554	nt	nt	nt
SMILES	mHtt clearance	M1 antagonist	D1 allo mod	AP ELISA ortho	M1 ag	D1 mod confirm	D1 no dopamine	Isoprot counter
CCOC(=O)c1sc(NC(=O)CSc2nnc(C)s2)c(C(=O)OCC)c1C	nt	0.0239	6.08*	12.4	0.49	25484*	1664	+
CN(C)c1nc(OCCNC(=O)COc2ccccc2Cl)nc(N(C)C)n1	-10.5	nt	nt	nt	nt	nt	nt	nt
Cc1cc(C)n2nc(SCc3cc(=O)n4c(C)cccc4n3)nc2n1	nt	-0.296	4.34	5.7	0.00973	nt	nt	nt
C=CCNc1nc(Nc2ccc(OC)cc2OC)nc(OCC)n1	-15.0	0.00714	3.8*	-5.7	0.371	10064*	1524	+
Cc1cc(Br)c2[nH]c3c(c2c1)CCCC3=O	13.3	nt	nt	nt	nt	nt	nt	nt
COc1ccnc(Oc2ccc(C)cc2C)c1C#N	13.2	nt	nt	nt	nt	nt	nt	nt
COc1ccc(NC(=O)C2(N(CC(C)C)C(=O)Cn3nnnc3N)CCCCC2)cc1	nt	0.114	-0.0312	12.1	0.531	nt	nt	nt
Brc1ccc(-c2nn3c(Cc4ccccc4)nnc3s2)o1	-10.2	0.467	3.81*	-7.5	0.027	11236*	1820	i
Brc1cnc(N2CCCC2)nc1N1CCOCC1	-46.4	0.0109	5.98*	nt	0.215	18712*	1620	+
Nc1nc2n(n1)C(c1ccco1)CC(c1ccccc1)N2 (centres undefined)	25.1	-1.64	13.5*	nt	-0.99	20620*	1600	+
CCOc1ncccc1C(=O)OCc1ccc(C(=O)OC)o1	nt	-0.0311	8*	3.1	0.128	16096*	1680	+
O=C(NCCN=C1NS(=O)(=O)c2ccccc21)c1ccncc1	0.0	nt	nt	nt	nt	nt	nt	nt
Cc1cccc(N2C(=O)CC(N(C(=O)c3ccco3)c3cccc(C)c3)C2=O)c1 (centres undefined)	2.2	0.248	-0.354	3.2	0.643	nt	nt	nt
COCc1cc(C)nc(NC2CCCCC2)c1C#N	-1.1	-1.03	3.53*	7.2	2.3	5216	1592	i
CCC(C)Nc1nc(OC)nc(N(C)C#N)n1 (centres undefined)	3.6	0.00466	6.86*	nt	-0.0389	12160*	2240	i
CCCc1cc(C(=O)Nc2sc(C(C)=O)c(C)c2C(=O)OCC)no1	2.4	0.429	6.53*	12.0	0.661	7336*	1520	i
CC(C)(C)OC(=O)NC(CCCCNC=O)C(=O)O (centres undefined)	-209.4	0.29	-0.328	-2.3	-0.323	nt	nt	nt
CCOc1ccc(C(=O)Nc2c(C(N)=O)oc3ccccc23)cc1	20.6	-0.516	-0.162	nt	1.17	nt	nt	nt
COc1ccc(C2c3c(-c4cc(Cl)c(C)cc4O)n[nH]c3C(=O)N2Cc2cccnc2)cc1OC (centres undefined)	nt	-0.23	4.27*	-0.5	-1.67	9304*	nt	+
O=c1c2ccccc2nc(N2CCN(c3ccccc3)CC2)n1Cc1ccccc1	nt	-1.1	-0.199	15.0	-0.896	nt	nt	nt
COc1ccc(C2CC(c3ccccc3)Nc3nc(N)nn32)cc1 (centres undefined)	nt	-0.00468	nt	nt	0.679	nt	nt	nt
